ChEMBL document CHEMBL5360637, “Ravidomycin Analogs from Streptomyces sp. Exhibit Altered Antimicrobial and Cytotoxic Selectivity” (J Nat Prod, 2023)
In brackets after ≈: the same amount, converted by molar mass.

Legend:
Candida albicans = experiment: Antifungal activity against Candida albicans SC5314 assessed as bacterial growth inhibition incubated for 24 hrs by microtiter plate reader analysis; type: functional
Summary of the method: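 C. albicans was grown in RPMI 1640 with 165 mM MOPS, pH 7.0. Overnight culture was diluted 1:1000 and 200 μL was added to wells holding 2 μL of compound in DMSO. Plates were incubated 24 h at room temperature under room fluorescent light, then OD600 was read. MIC was the lowest concentration preventing OD600 from exceeding 0.1.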

Staphylococcus aureus = experiment: Antibacterial activity against Staphylococcus aureus Newman assessed as bacterial growth inhibition incubated for 24 hrs by microtiter plate reader analysis; type: functional
Summary of the method: (§1)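 Broth microdilution in Mueller-Hinton broth (P. aeruginosa PAO1 is the mexAB-oprM strain). Overnight cultures were diluted 1:1000 and 200 μL was added to wells holding 2 μL of compound in DMSO. Plates were incubated 24 h at room temperature under room fluorescent light, then OD600 was read. MIC was taken as the lowest concentration keeping OD600 from rising above 0.1.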

HCC1806 = experiment: Cytotoxicity against human HCC1806 cells assessed as reduction in cell viability incubated for 72 hrs by Cell-titer glo assay; type: functional, cell-based; details: HCC1806, 72 h
Summary of the method: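 HCC1806 cells were grown in DMEM with 10% FBS, penicillin/streptomycin and 1% GlutaMax, were mycoplasma-tested and kept ≤4 weeks. Cells were seeded at 2500 per well and treated after 24 h, with six wells per dose, against a 0.1% DMSO vehicle. CellTiter-Glo 2.0 luminescence was read at 72 h. IC50 came from a log(inhibitor) vs normalized response least-squares fit of % viability relative to DMSO.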

Pseudomonas aeruginosa = experiment: Antibacterial activity against Pseudomonas aeruginosa PAO1 assessed as bacterial growth inhibition incubated for 24 hrs by microtiter plate reader analysis; type: functional; summary of the method: as §1

MIC (Candida albicans) [mg/L]	MIC (Staphylococcus aureus) [mg/L]	MIC (Pseudomonas aeruginosa) [mg/L]	Compound	IC50 (HCC1806) [µM]
100 (≈ 196 µM)	1.6 (≈ 3.14 µM)	> 100	COc1cc2c(oc(=O)c3cc(C)cc(OC)c32)c2c([C@@H]3O[C@H](C)[C@H](O)[C@H](N(C)C)[C@H]3O)ccc(O)c12	3.6
0.78 (≈ 1.54 µM)	0.049 (≈ 0.0965 µM)	6.3 (≈ 12.4 µM)	C=Cc1cc(OC)c2c(c1)c(=O)oc1c2cc(OC)c2c(O)ccc([C@@H]3O[C@H](C)[C@H](O)[C@H](NC)[C@H]3O)c21	0.053
6.3 (≈ 11.7 µM)	0.006 (≈ 0.0112 µM)	> 100	C=Cc1cc(OC)c2c(c1)c(=O)oc1c2cc(OC)c2c(O)ccc([C@@H]3O[C@H](C)[C@H](O)[C@H](OC(C)=O)[C@H]3O)c21	0.37
25 (≈ 47.7 µM)	0.78 (≈ 1.49 µM)	> 100	CCc1cc(OC)c2c(c1)c(=O)oc1c2cc(OC)c2c(O)ccc([C@@H]3O[C@H](C)[C@H](O)[C@H](N(C)C)[C@H]3O)c21	> 10
13 (≈ 25.6 µM)	0.39 (≈ 0.768 µM)	> 13	C=Cc1cc(O)c2c(c1)c(=O)oc1c2cc(OC)c2c(O)ccc([C@@H]3O[C@H](C)[C@H](O)[C@H](N(C)C)[C@H]3O)c21	> 10
6.3 (≈ 11.1 µM)	0.003 (≈ 0.0053 µM)	50 (≈ 88.4 µM)	C=Cc1cc(OC)c2c(c1)c(=O)oc1c2cc(OC)c2c(O)ccc([C@@H]3O[C@H](C)[C@H](O)[C@H](N(C)C(=O)OC)[C@H]3O)c21	0.55
> 25	0.049 (≈ 0.0913 µM)	> 100	C=Cc1cc(OC)c2c(c1)c(=O)oc1c2cc(OC)c2c(O)ccc([C@@H]3O[C@H](C)[C@H](O)[C@H](O)[C@H]3OC(C)=O)c21	0.87
6.3 (≈ 13.2 µM)	0.1 (≈ 0.209 µM)	50 (≈ 104 µM)	C=Cc1cc(OC)c2c(c1)c(=O)oc1c2cc(OC)c2c(O)ccc([C@@H]3O[C@H](C)[C@H](O)C[C@H]3O)c21	> 10
13 (≈ 24.3 µM)	0.1 (≈ 0.187 µM)	> 13	C=Cc1cc(OC)c2c(c1)c(=O)oc1c2cc(OC)c2c(O)ccc([C@@H]3O[C@H](C)[C@H](O)[C@H](NC(C)=O)[C@H]3O)c21	> 10
6.3 (≈ 11.7 µM)	0.003 (≈ 0.00559 µM)	50 (≈ 93.2 µM)	C=Cc1cc(OC)c2c(c1)c(=O)oc1c2cc(OC)c2c(O)ccc([C@@H]3O[C@H](C)[C@H](OC(C)=O)[C@H](O)[C@H]3O)c21	5.1
0.78 (≈ 1.5 µM)	0.006 (≈ 0.0115 µM)	3.1 (≈ 5.94 µM)	C=Cc1cc(OC)c2c(c1)c(=O)oc1c2cc(OC)c2c(O)ccc([C@@H]3O[C@H](C)[C@H](O)[C@H](N(C)C)[C@H]3O)c21	0.081
6.3 (≈ 11.4 µM)	0.012 (≈ 0.0218 µM)	25 (≈ 45.3 µM)	C=Cc1cc(OC)c2c(c1)c(=O)oc1c2cc(OC)c2c(O)ccc([C@@H]3O[C@H](C)[C@H](O)[C@H](NC(=O)OC)[C@H]3O)c21	0.71
> 13	13 (≈ 24.1 µM)	> 13	COc1cc2c(oc(=O)c3cc([C@H](C)O)cc(OC)c32)c2c([C@@H]3O[C@H](C)[C@H](O)[C@H](N(C)C)[C@H]3O)ccc(O)c12	> 10
13 (≈ 23.7 µM)	0.006 (≈ 0.0109 µM)	50 (≈ 91 µM)	C=Cc1cc(OC)c2c(c1)c(=O)oc1c2cc(OC)c2c(O)ccc([C@@H]3O[C@H](C)[C@H](O)[C@H](N(C)C(C)=O)[C@H]3O)c21	1.7

Compound	MIC (Candida albicans) [mg/L]	MIC (Staphylococcus aureus) [mg/L]	MIC (Pseudomonas aeruginosa) [mg/L]	IC50 (HCC1806) [µM]
C=Cc1cc(OC)c2c(c1)c(=O)oc1c2cc(OC)c2c(O)ccc([C@@H]3O[C@H](C)[C@H](OC(C)=O)[C@H](N(C)C)[C@H]3O)c21	0.39 (≈ 0.692 µM)	0.39 (≈ 0.692 µM)	13 (≈ 23.1 µM)	0.042
C=Cc1cc(OC)c2c(c1)c(=O)oc1c2cc(OC)c2c(O)ccc([C@@H]3O[C@H](C)[C@H](O)[C@H](O)[C@H]3O)c21	13 (≈ 26.3 µM)	0.006 (≈ 0.0121 µM)	3.1 (≈ 6.27 µM)	3.6
